Laboratory results from ChEMBL document CHEMBL1914368, “Imidazo[1,5-a]quinoxalines as irreversible BTK inhibitors for the treatment of rheumatoid arthritis” (Bioorg Med Chem Lett, 2011).
Calls of active or inactive are those of the source. No cut-off for these calls is given here.

Key:
[1] = target: Protein-tyrosine kinase 6 (Homo sapiens) (UniProt Q13882); assay: Inhibition of BRK relative to control; details: concentration not given here
Mus musculus [2] = assay: Antiarthritic activity in DBA/1 JBomTac mouse collagen-induced arthritis model assessed as inhibition of disease progression at 10 mg/kg, po qd measured on day 7 to 22; format: functional, organism-based; set-up: dose 10 mg/kg
In short: (§1)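 Semi-therapeutic collagen-induced arthritis model. Blinded paw scoring used a 0–4 scale, reported as mean and SEM. Comparison to vehicle used Student's t-test, P <0.05.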

Mus musculus [3] = assay: Antiarthritic activity in DBA/1 JBomTac mouse collagen-induced arthritis model assessed as inhibition of disease progression at 3 mg/kg, po qd measured on day 5 to 22; format: functional, organism-based; set-up: dose 3 mg/kg; in short: as §1
[4] = target: Tyrosine-protein kinase ABL2 (Homo sapiens) (UniProt P42684); assay: Inhibition of ABL2 relative to control; details: concentration not given here
Sequence of Tyrosine-protein kinase ABL2 (Homo sapiens) (P42684 whole entry): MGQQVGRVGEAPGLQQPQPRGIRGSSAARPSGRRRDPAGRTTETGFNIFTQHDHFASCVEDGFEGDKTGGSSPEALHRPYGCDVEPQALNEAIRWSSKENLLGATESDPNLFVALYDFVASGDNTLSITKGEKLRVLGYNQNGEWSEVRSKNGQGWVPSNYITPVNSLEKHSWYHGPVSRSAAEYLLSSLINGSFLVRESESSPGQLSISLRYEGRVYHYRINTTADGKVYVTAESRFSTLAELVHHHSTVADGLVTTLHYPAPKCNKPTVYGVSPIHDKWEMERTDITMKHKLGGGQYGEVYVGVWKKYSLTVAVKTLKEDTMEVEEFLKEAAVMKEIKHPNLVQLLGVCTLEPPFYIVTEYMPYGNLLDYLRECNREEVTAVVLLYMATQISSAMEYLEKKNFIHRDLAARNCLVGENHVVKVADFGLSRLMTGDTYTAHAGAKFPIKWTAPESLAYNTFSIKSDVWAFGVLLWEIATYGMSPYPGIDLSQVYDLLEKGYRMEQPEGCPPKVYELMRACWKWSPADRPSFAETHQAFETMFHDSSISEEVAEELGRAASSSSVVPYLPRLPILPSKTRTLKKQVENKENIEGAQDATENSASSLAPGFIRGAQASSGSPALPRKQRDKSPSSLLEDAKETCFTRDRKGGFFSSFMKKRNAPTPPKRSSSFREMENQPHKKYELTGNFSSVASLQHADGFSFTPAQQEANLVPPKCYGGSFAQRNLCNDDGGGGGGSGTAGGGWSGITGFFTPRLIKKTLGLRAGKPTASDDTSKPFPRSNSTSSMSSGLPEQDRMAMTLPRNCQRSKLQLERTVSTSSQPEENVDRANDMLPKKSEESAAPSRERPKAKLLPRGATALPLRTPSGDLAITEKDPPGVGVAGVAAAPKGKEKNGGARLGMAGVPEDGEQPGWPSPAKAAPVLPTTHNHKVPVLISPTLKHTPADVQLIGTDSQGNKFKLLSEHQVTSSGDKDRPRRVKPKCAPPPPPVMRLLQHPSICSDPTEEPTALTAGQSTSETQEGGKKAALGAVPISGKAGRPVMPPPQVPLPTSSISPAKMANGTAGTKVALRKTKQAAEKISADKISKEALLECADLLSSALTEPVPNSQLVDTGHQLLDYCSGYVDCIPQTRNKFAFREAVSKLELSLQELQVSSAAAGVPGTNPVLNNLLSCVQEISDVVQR

[5] = target: Receptor tyrosine-protein kinase erbB-2 (Homo sapiens) (UniProt P04626); assay: Inhibition of HER2 relative to control; details: concentration not given here
Sequence of Receptor tyrosine-protein kinase erbB-2 (Homo sapiens) (P04626 whole entry): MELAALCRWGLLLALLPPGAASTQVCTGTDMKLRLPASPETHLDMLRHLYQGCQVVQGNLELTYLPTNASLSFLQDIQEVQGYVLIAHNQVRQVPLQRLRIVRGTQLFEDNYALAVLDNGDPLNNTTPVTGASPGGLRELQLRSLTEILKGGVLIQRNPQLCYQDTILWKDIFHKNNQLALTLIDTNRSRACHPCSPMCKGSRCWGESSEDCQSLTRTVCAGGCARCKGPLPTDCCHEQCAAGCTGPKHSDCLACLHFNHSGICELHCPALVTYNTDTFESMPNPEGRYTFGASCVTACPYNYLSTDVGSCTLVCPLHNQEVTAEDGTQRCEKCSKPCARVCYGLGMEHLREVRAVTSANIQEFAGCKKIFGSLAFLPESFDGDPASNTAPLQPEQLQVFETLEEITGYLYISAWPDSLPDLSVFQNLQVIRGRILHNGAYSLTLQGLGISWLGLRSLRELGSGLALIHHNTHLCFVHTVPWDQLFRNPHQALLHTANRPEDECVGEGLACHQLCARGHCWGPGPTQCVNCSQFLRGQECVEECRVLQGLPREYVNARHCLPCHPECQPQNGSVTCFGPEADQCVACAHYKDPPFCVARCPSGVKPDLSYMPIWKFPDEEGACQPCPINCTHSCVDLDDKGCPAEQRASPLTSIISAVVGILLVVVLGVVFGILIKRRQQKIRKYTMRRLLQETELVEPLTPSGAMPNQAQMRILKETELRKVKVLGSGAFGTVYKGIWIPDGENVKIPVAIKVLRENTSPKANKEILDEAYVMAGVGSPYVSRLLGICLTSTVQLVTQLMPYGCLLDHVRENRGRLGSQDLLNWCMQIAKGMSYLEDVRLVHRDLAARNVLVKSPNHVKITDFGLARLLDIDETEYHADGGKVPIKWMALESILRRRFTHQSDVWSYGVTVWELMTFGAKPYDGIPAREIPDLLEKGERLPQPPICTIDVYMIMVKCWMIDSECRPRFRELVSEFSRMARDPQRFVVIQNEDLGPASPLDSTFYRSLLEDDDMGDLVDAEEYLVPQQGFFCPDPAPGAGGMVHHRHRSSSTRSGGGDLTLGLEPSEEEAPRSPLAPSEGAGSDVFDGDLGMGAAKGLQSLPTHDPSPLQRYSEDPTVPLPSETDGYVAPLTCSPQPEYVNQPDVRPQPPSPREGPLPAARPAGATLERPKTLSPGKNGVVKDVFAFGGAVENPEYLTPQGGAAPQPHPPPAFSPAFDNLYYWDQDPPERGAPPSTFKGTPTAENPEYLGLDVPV

[6] = target: Receptor tyrosine-protein kinase erbB-4 (Homo sapiens, UniProt Q15303); assay: Inhibition of HER4 relative to control; details: concentration not given here
Sequence of Receptor tyrosine-protein kinase erbB-4 (Q15303 whole entry): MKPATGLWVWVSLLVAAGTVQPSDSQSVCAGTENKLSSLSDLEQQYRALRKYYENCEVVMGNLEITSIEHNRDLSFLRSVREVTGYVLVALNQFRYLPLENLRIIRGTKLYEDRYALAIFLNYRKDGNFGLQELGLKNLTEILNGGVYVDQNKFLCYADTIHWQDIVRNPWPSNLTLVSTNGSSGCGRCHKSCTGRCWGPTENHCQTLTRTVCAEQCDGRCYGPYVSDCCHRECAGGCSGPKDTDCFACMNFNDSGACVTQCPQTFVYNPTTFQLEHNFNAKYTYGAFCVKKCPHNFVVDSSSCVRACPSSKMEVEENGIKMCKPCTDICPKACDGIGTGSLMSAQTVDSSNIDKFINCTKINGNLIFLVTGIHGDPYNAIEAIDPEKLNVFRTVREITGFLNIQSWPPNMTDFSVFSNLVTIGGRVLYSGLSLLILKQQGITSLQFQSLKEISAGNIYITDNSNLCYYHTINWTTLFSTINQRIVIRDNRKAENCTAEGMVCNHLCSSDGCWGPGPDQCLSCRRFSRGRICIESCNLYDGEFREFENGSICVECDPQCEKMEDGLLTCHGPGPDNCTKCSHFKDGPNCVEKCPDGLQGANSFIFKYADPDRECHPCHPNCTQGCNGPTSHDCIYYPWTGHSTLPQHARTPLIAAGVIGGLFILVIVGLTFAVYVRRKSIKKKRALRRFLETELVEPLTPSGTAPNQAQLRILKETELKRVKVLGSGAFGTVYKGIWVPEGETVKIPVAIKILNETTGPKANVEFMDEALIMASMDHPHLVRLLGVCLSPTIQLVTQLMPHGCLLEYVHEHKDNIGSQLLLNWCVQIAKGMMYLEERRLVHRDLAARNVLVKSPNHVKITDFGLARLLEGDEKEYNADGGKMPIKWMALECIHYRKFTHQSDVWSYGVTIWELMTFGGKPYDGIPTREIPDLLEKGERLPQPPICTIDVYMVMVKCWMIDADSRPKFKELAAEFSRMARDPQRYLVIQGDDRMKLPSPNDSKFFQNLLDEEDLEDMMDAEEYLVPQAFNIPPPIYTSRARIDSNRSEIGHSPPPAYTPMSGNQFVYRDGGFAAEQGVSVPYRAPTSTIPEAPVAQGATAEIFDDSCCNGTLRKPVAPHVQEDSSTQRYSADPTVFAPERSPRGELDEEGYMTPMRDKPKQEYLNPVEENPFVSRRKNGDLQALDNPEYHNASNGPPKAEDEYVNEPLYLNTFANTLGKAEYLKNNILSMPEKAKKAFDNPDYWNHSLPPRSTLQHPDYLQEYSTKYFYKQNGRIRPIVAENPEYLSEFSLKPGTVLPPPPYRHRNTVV

[7] = target: Protein kinase C alpha type (Homo sapiens) (UniProt P17252); assay: Inhibition of PRKCA relative to control; details: concentration not given here

Sequence of Protein-tyrosine kinase 6 (Homo sapiens) (Q13882 whole entry, looked up): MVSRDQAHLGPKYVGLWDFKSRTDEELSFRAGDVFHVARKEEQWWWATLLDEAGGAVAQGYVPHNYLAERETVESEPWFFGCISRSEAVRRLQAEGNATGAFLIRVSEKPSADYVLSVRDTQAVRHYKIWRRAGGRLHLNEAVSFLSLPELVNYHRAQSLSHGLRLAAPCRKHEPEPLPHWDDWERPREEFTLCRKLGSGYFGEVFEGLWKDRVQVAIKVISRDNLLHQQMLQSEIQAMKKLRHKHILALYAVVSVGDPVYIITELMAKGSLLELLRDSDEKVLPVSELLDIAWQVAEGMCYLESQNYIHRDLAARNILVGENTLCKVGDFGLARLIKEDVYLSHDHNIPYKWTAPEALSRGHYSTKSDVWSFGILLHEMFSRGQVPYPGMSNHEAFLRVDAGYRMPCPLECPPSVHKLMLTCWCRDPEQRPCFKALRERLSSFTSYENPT

Cc1ccccc1Nc1nc2cc(F)c(N(C)C(=O)/C=C/CN(C)C)cc2n2cncc12
inhibition [1]: -4% | Activity (Mus musculus [2]): Active | Activity (Mus musculus [3]): Active | inhibition [4]: 65% | inhibition [5]: 19% | inhibition [6]: 101% | inhibition [7]: -6%
